Data from ChEMBL document CHEMBL3352270, “Antimalarial activity of abietane ferruginol analogues possessing a phthalimide group” (Bioorg Med Chem Lett, 2014).
Converted amounts (≈) assume the structure as drawn.

Experiments:
Plasmodium falciparum [1] = assay: Antimalarial activity against Plasmodium falciparum D6; assay type: functional, organism-based
Plasmodium falciparum [2] = assay: Antimalarial activity against chloroquine-sensitive Plasmodium falciparum D6; assay type: functional, organism-based
Plasmodium falciparum [3] = assay: microbe, parasite or virus in culture; assay type: functional, organism-based; conditions: K1, 72 h
HepG2 = assay: Cytotoxicity against human HepG2 cells; assay type: functional, cell-based
HEK293 = assay: Cytotoxicity against HEK293 cells; assay type: functional, cell-based; conditions: Homo sapiens
Plasmodium falciparum [4] = assay: Antimalarial activity against chloroquine-resistant Plasmodium falciparum W2; assay type: functional, organism-based
Plasmodium falciparum [5] = assay: Antimalarial activity against chloroquine-resistant Plasmodium falciparum K1; assay type: functional, organism-based
[6] = Selectivity index, ratio of cytotoxicity against CHO cells to IC50 for Plasmodium falciparum K1; assay type: toxicity, cell-based; conditions: hamster, read-out: Selectivity Index
[7] = Selectivity index, ratio of cytotoxicity against human HepG2 cells to IC50 for Plasmodium falciparum K1; assay type: toxicity, cell-based; conditions: read-out: Selectivity Index
Raji = assay: Cytotoxicity against human Raji cells; assay type: functional, cell-based
BJ = assay: Cytotoxicity against human BJ cells; assay type: ADME, cell-based
[8] = Selectivity index, ratio of cytotoxicity against human HepG2 cells to IC50 for Plasmodium falciparum D10; assay type: toxicity, cell-based; conditions: read-out: Selectivity Index
Plasmodium falciparum [9] = assay: microbe, parasite or virus in culture; assay type: functional, organism-based; conditions: 3D7, 72 h
[10] = Selectivity index, ratio of cytotoxic EC50 against human cells to EC50 for Plasmodium falciparum K1; conditions: human cells (cell line not named)
Plasmodium falciparum [11] = assay: Antimalarial activity against Plasmodium falciparum D10; assay type: functional
[12] = Selectivity index, ratio of cytotoxicity against rat L6 cells to IC50 for Plasmodium falciparum K1; assay type: toxicity, cell-based; conditions: read-out: Selectivity Index
[13] = Selectivity index, ratio of cytotoxic EC50 against human cells to EC50 for Plasmodium falciparum 3D7; conditions: human cells (cell line not named)
[14] = Selectivity index, ratio of cytotoxicity against CHO cells to IC50 for Plasmodium falciparum D10; assay type: toxicity, cell-based; conditions: hamster, read-out: Selectivity Index
Plasmodium falciparum [15] = assay: Antimalarial activity against Plasmodium falciparum K1; assay type: functional, organism-based
Method in brief: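 Chloroquine-resistant K1 strain of P. falciparum; […].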

CC(C)c1cc2c(cc1O)[C@@]1(C)CCCC(C)(C)[C@@H]1CC2 [FERRUGINOL] gave an IC50 (Plasmodium falciparum [1]) of 1.95 µg/mL (≈ 6.81 µM), an IC50 (Plasmodium falciparum [2]) of 4.2 µg/mL (≈ 14.7 µM) and an EC50 (Plasmodium falciparum [3]) of 1.33 µM. The EC50 (HepG2) was > 25 µM, the EC50 (HEK293) was > 25 µM and the IC50 (Plasmodium falciparum [4]) was 3.5 µg/mL (≈ 12.2 µM). The IC50 (Plasmodium falciparum [5]) was 0.9 µM, the selectivity ratio [6] was > 65 and the selectivity ratio [7] was > 65. The EC50 (Raji) was 11.5 µM, the EC50 (BJ) was 19.6 µM and the selectivity ratio [8] was > 65. For the same compound, the EC50 (Plasmodium falciparum [9]) was 2.47 µM, the selectivity ratio [10] was 8.6 and the IC50 (Plasmodium falciparum [11]) was < 1 µg/mL. For the same compound, the selectivity ratio [12] was 15.6, the selectivity ratio [13] was 4.6 and the selectivity ratio [14] was > 65. For the same compound, the IC50 (Plasmodium falciparum [15]) was < 1 µg/mL.

With CC(C)c1cc2c(cc1O)[C@@]1(C)CCC[C@@](C)(C=O)[C@@H]1CC2 [18-OXOFERRUGINOL] the EC50 (Plasmodium falciparum [3]) was 15 µM, the EC50 (HepG2) was > 25 µM and the EC50 (HEK293) was > 25 µM. The EC50 (Raji) was > 25 µM, the EC50 (BJ) was > 25 µM and the EC50 (Plasmodium falciparum [9]) was 15 µM.

In the case of CC(C)c1cc2c(cc1O)[C@@]1(C)CCC[C@@](C)(CN3C(=O)c4c(Cl)c(Cl)c(Cl)c(Cl)c4C3=O)[C@@H]1CC2, the EC50 (Plasmodium falciparum [3]) is reported as 15 µM, the EC50 (HepG2) is reported as > 25 µM and the EC50 (HEK293) is reported as > 25 µM. For the same compound, the EC50 (Raji) was > 25 µM, the EC50 (BJ) was > 25 µM and the EC50 (Plasmodium falciparum [9]) was 15 µM.

With CC(=O)Oc1cc2c(cc1C(C)C)CC[C@H]1[C@](C)(CN3C(=O)c4c(Cl)c(Cl)c(Cl)c(Cl)c4C3=O)CCC[C@]21C the EC50 (Plasmodium falciparum [3]) was 15 µM, the EC50 (HepG2) was > 25 µM and the EC50 (HEK293) was > 25 µM. The EC50 (Raji) was > 25 µM, the EC50 (BJ) was > 25 µM and the EC50 (Plasmodium falciparum [9]) was 15 µM.

With CC(=O)Oc1cc2c(cc1C(C)C)CC[C@H]1[C@](C)(CN3C(=O)c4ccccc4C3=O)CCC[C@]21C the EC50 (Plasmodium falciparum [3]) was 15 µM, the EC50 (HepG2) was > 25 µM and the EC50 (HEK293) was > 25 µM. For the same compound, the EC50 (Raji) was > 25 µM, the EC50 (BJ) was > 25 µM and the EC50 (Plasmodium falciparum [9]) was 2.09 µM. The selectivity ratio [13] was > 12.

With CC(C)=CCC[C@]1(C)C=Cc2c(O)c3c(c(CC=C(C)C)c2O1)O[C@]12C(=C[C@@H]4C[C@H]1C(C)(C)O[C@@]2(C/C=C(/C)C(=O)O)C4=O)C3=O [GAMBOGIC ACID] the EC50 (HepG2) was < 2 µM, the EC50 (HEK293) was 0.21 µM and the EC50 (Raji) was 0.24 µM. It also gave an EC50 (BJ) of 0.21 µM.

For CC(C)c1cc2c(cc1O)[C@@]1(C)CCC[C@@](C)(CN)[C@@H]1CC2, the EC50 (Plasmodium falciparum [3]) was 15 µM, the EC50 (HepG2) was > 25 µM and the EC50 (HEK293) was > 25 µM. The EC50 (Raji) was > 25 µM, the EC50 (BJ) was 17.4 µM and the EC50 (Plasmodium falciparum [9]) was 6.67 µM. The selectivity ratio [13] was 2.6.

In the case of CC(=O)c1cc2c(cc1C(C)C)CC[C@H]1[C@](C)(CN3C(=O)c4ccccc4C3=O)CCC[C@]21C, the EC50 (Plasmodium falciparum [3]) is reported as 0.201 µM, the EC50 (HepG2) is reported as > 25 µM and the EC50 (HEK293) is reported as > 25 µM. For the same compound, the EC50 (Raji) was > 25 µM, the EC50 (BJ) was > 25 µM and the EC50 (Plasmodium falciparum [9]) was 0.086 µM. The selectivity ratio [10] was > 124 and the selectivity ratio [13] was > 290.

For CC(=O)Oc1cc2c(cc1C(C)C)/C(=N/NS(=O)(=O)c1ccc(C)cc1)C[C@H]1[C@](C)(CN3C(=O)c4c(Cl)c(Cl)c(Cl)c(Cl)c4C3=O)CCC[C@]21C, the EC50 (Plasmodium falciparum [3]) was 15 µM, the EC50 (HepG2) was > 25 µM and the EC50 (HEK293) was > 25 µM. The EC50 (Raji) was > 25 µM, the EC50 (BJ) was > 25 µM and the EC50 (Plasmodium falciparum [9]) was 15 µM.

For CC(=O)Oc1cc2c(cc1C(C)C)C(=O)C[C@H]1[C@](C)(CN3C(=O)c4c(Cl)c(Cl)c(Cl)c(Cl)c4C3=O)CCC[C@]21C, the EC50 (Plasmodium falciparum [3]) was 15 µM, the EC50 (HepG2) was > 25 µM and the EC50 (HEK293) was > 25 µM. The EC50 (Raji) was > 25 µM, the EC50 (BJ) was > 25 µM and the EC50 (Plasmodium falciparum [9]) was 15 µM.

For CCN(CC)CCCC(C)Nc1ccnc2cc(Cl)ccc12 (stereo not given) [CHLOROQUINE], the EC50 (Plasmodium falciparum [3]) was 0.69 µM, the EC50 (HepG2) was > 25 µM and the EC50 (HEK293) was > 25 µM. For the same compound, the EC50 (Raji) was > 25 µM, the EC50 (BJ) was > 25 µM and the EC50 (Plasmodium falciparum [9]) was 0.023 µM.

In the case of CC(C)c1ccc2c(c1)CC[C@H]1[C@](C)(CN3C(=O)c4ccccc4C3=O)CCC[C@]21C, the EC50 (Plasmodium falciparum [3]) is reported as 15 µM, the EC50 (HepG2) is reported as > 25 µM and the EC50 (HEK293) is reported as > 25 µM. The EC50 (Raji) was > 25 µM, the EC50 (BJ) was > 25 µM and the EC50 (Plasmodium falciparum [9]) was 1.36 µM. For the same compound, the selectivity ratio [13] was > 18.4.

In the case of CC(C)c1cc2c(cc1O)[C@@]1(C)CCC[C@@](C)(CN3C(=O)c4ccccc4C3=O)[C@@H]1CC2, the EC50 (Plasmodium falciparum [3]) is reported as 4 µM, the EC50 (HepG2) is reported as > 25 µM and the EC50 (HEK293) is reported as > 25 µM. The EC50 (Raji) was > 25 µM, the EC50 (BJ) was > 25 µM and the EC50 (Plasmodium falciparum [9]) was 15 µM. For the same compound, the selectivity ratio [10] was > 6.3.
